Lmaj promast: reduces viability of Leishmania major promastigotes; 200,000 compounds, 9% hits; AID 1063; inhibition, % at 10 µM; resazurin fluorescence viability; in the data active = inhibition above about 50%;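 note: promastigotes grown with compound for 44 hours at 28 °C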
T cruzi inh: T. cruzi replication inhibition. T. cruzi beta-gal in NIH3T3, luminescence, 90 h. inhibition, % (concentration not given with the values). 300,000 compounds, 1.4% hits. AID 1885;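 active = mean inhibition across valid replicates above about 55%, limit read from the data; inconclusive = mean below that limit but half or more replicates reach it; inactive = mean below it, under half of replicates reach it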;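 note: signal also drops with host cell toxicity which is not excluded here; 0% = plate median of DMSO wells and 100% = zero luminescence signal; higher percent means less beta-gal luminescence so fewer parasites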
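Incubation – ≥90 h infection period, 3 h prior cell attachment · System – NIH/3T3 fibroblasts plus reporter T. cruzi · Doses – compound pinned at 50 nL/well, DMSO · Read-out basis – percent inhibition of parasite-derived β-gal signal · Signal – luminescent β-galactosidase signal after 60 min lysis · Also added – 5000 T. cruzi trypomastigotes/well · Medium – Low-serum DMEM with 2% FBS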
HSF1 activator: increases HSF-1 driven luciferase reporter signal; activation, % at 9 µM; 300,000 compounds, 1.7% hits; NIH3T3-HGL HSF-1 luciferase reporter, MG132, 8 h; 100% = twice DMSO control signal;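 active = mean replicate activation of at least 50% with a set share of replicates each reaching 50%; inconclusive = only one of those two conditions met; inactive = mean below 50% and too few replicates reaching it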;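 note: 0% = median of the neutral control wells and 100% = twice that signal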
Hsp70 act: Hsp70 transcriptional activation, primary screen. HeLa Hsp70 promoter luciferase reporter, luminescence; scaled: vehicle 0, proteasome-inhibitor control 100%. activation, % at 10 µM. 200,000 compounds, 0.04% hits;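 active = activation above the mean across all tested compounds plus 3 SD, cutoff set per campaign, cut at about 5.5% in these data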;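 note: 100% = MG132 at 30 µM as the positive control and 0% = DMSO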
HSF1 inh: HSF1 inhibition; NIH3T3-HGL HSE-luciferase, MG132-induced, luminescence 8 h; active compounds read low; 300,000 compounds, 0.77% hits; activity change, negative = inhibition, % at 7.5 µM (by protocol);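 active = more than half of replicate wells show activity change below -50%, luminescence cut by over half; inconclusive = some wells, but at most half, below -50%; inactive = no replicate well below -50%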;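 note: luciferase reports HSF-1 transcriptional activity via heat shock element; 0% = median of DMSO wells and -100% = zero luminescence signal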
An asterisk follows results filed as active; u = inconclusive; x = no result given. Shown is part of a subset that was picked to be rich in hits.

SMILES	Lmaj promast	T cruzi inh	HSF1 activator	Hsp70 act	HSF1 inh
CC(NCC(O)COc1ccccc1)C1COc2ccccc2O1 (stereo not given)	x	-27	0	x	-2
CCCCN(CC)CCCNC(=O)c1cc2c(=O)n(C)c3ccccc3c2n1C	80*	19	-1	0	4
Cn1c(SCC(=O)NCc2ccccc2)nc2ccccc21	3	0	-79	0	-73*
C=CCN(CC=C)C(=O)Nc1cc(OC)ccc1OC	x	-1	-33	x	-17
COc1cccc(CN2CCNC(=O)C2CC(=O)NCCc2nc(C)c(C)s2)c1OC (stereo not given)	-3	7	23	0	-3
C(=N\NC1=Nc2cccc3cccc1c23)/c1ccccc1	8	14	u	0	18
CC(C)c1ccc(NC(=O)Nc2cc3sccc3n2C)cc1	16	1	-82	0	-77*
COC(C#CCCN(C)C)(c1ccccc1)c1ccccc1	100*	6	-3	0	0
COc1ccccc1N1CCN(CC(O)COc2ccc(C)c(C)c2)CC1 (stereo not given)	x	0	-6	x	-8
C=CCN1CC(c2nc3ccccc3n2Cc2cccc3ccccc23)CC1=O (stereo not given)	87*	2	20	0	12
CC(=O)/C(=C/c1ccc(N(C)C)cc1)C(=O)c1ccccc1	-3	3	81*	0	42
Cc1cc(C)nc(-n2nc(C)cc2NC(=O)CNCc2ccccc2)n1	6	-2	48	0	4
Cc1ccc(C#N)c(SCc2cc3c(cc2Cl)OCO3)n1	-2	1	-1	0	9
O=C(O)COc1ccc(/C=C/c2nc3ccc([N+](=O)[O-])cc3s2)cc1	x	56*	-3	x	1
COc1cc(/C=N/NC(=S)N/N=C/c2cc(OC)c(OC)c(OC)c2)cc(OC)c1OC	55*	5	8	0	1
c1ccc(N2CCN(c3cnc4ccccc4n3)CC2)cc1	-2	3	75*	0	34
CCOc1ccc(CO/N=C/c2c(C)[nH]c(=O)[nH]c2=O)cc1	-5	4	-6	0	0
ClCC1CSC(=NC23CC4CC(CC(C4)C2)C3)O1 (stereo not given)	-5	5	59*	0	30
Cc1ccc(NC(=O)c2ccc([N+](=O)[O-])o2)c(C)c1	94*	41	44	0	22
CC1CCN(S(=O)(=O)c2cccc(C(=O)NCc3cccs3)c2)CC1	0	-11	0	-1	-10
COc1cccc(-c2noc(CCC(=O)NCC3CCCO3)n2)c1 (stereo not given)	-3	-9	4	0	-2
COc1ccc(S(=O)(=O)Nc2cc3c4c(c2)CCN4C(=O)CC3)cc1OC	x	-4	11	x	3
O=C(CN(C(=O)c1ccccc1Cl)C1CCCCC1)Nc1ccc(Cl)c([N+](=O)[O-])c1	80*	36	u	0	23
CC(=O)c1ccc(OCC(O)CN2CCN(Cc3ccccc3)CC2)cc1 (stereo not given)	94*	19	-7	0	-8
Cc1noc(C)c1S(=O)(=O)N1CCC(C(=O)NCCC2=CCCCC2)CC1	100*	1	3	0	-2
SMILES	Lmaj promast	T cruzi inh	HSF1 activator	Hsp70 act	HSF1 inh
COc1ccc(CCN2CC(C(=O)NCc3nc4ccccc4n3C)CCC2=O)cc1 (stereo not given)	x	13	-9	x	-8
CCOC(=O)c1ccc(NCc2cccnc2)cc1	x	7	10	x	4
CCCCn1c(N)c(Sc2ccc(C)cc2)c(=O)[nH]c1=O	-5	-4	22	0	4
Nc1ncnc2c1ncn2[C@@H]1O[C@H](CO)C[C@@H]1O	x	61*	-17	0	-9
COc1cc(CC(NC(C)=O)C(=O)NC2CCN(S(=O)(=O)c3ccc(NC(C)=O)cc3)CC2)cc(OC)c1 (stereo not given)	x	-7	20	x	5
Cc1ccc(OCCCCN2CCCCC2)cc1	x	-23	4	x	-1
NCCNC(=O)Cn1c(=O)c2c3c(sc2n(Cc2ccccc2)c1=O)CCCC3	x	5	4	x	0
CCCC[N+](CC#Cc1ccccc1)(CCCC)CCCS(=O)(=O)[O-]	-9	-5	1	0	-2
Cc1ccc(SCC(=O)N2N=CCC2c2ccccc2)cc1 (stereo not given)	84*	5	16	0	3
CC1Cc2ccccc2N1C(=O)CSc1nnc(-c2ccc(S(=O)(=O)N3CCOCC3)cc2)n1C (stereo not given)	11	-2	20	0	0
O=C(CNC(=O)c1ccccc1)N/N=C/c1cc(Br)ccc1O	80*	-2	2	0	9
CS(=O)(=O)N(CC(=O)N1CCN(c2ccccc2)CC1)c1ccc(Cl)c(C(F)(F)F)c1	89*	2	6	0	4
Cc1ccccc1OCCn1cc(C(=S)N2CCN(C)CC2)c2ccccc21	79*	41	16	0	2
Cc1nn(-c2ccccc2)c(C)c1/C=N/NC(=O)c1cc(-c2ccccc2)n[nH]1	88*	-7	-25	0	-23
O=C(CCN1CCCCC1=O)NC1CCCN(Cc2ccc(Cl)cc2)C1 (stereo not given)	x	46	-8	x	6
CC(C)(C)C(=O)N/C(N)=N/c1nc2ccccc2o1	x	-7	52*	x	15
OC(CNCc1ccccc1)COCc1ccc(Cl)cc1 (stereo not given)	84*	38	8	0	3
COCc1cc(CN2CCCC(CNC(=O)c3ccc(F)cc3)C2)ccc1OC (stereo not given)	0	81*	6	0	2
Cc1nnc2n(Cc3ccccc3)c(=O)c3c4c(sc3n12)COC(C(C)C)C4 (stereo not given)	55*	7	4	0	1
C#CCOc1ccc(/C=N/O)cc1Cl	55*	-7	3	-1	-2
O=C(COc1ccc2c3c(c(=O)oc2c1)CCCC3)N1C[C@H]2C[C@@H](C1)c1cccc(=O)n1C2	x	-2	13	x	-5
Cn1c(SCC(=O)N/N=C/C=C/c2ccco2)nc2ccccc21	28	-7	2	0	6
CCN1/C(=C\c2ccc3cc(C)ccc3[n+]2CC)Sc2cc(C)c(C)cc21	100*	64*	1	0	-8
Oc1ccc(/C=N/Nc2ccc(C(F)(F)F)cn2)c(O)c1	x	13	10	x	15
CCOC(=O)N/N=C\c1ccccc1OC/C=C/c1ccccc1	x	-10	55*	x	23
Cc1cccc(C)c1NC(=S)N(CCN(C)C)C(C)c1ccccn1 (stereo not given)	2	3	-6	0	-5
Cc1ccc(Nc2nnc(SCC(=O)Nc3ncc(S(=O)(=O)c4ccc([N+](=O)[O-])cc4)s3)s2)cc1	55*	8	-45	0	-32
O=S(=O)(c1ccc(NC(=S)N2CCN(c3ccccc3F)CC2)cc1)N1CCOCC1	-6	-22	6	0	3
CC(C)NS(=O)(=O)c1ccc(NC(=O)Cc2cccs2)cc1	35	-13	0	0	0
COc1ccc(C(=O)COc2cccc(NC(=O)c3ccco3)c2)cc1	59*	-9	-2	0	2
